Source: ChEMBL document CHEMBL3352107, “Development of radamide analogs as Grp94 inhibitors” (Bioorg Med Chem, 2014)
Activity calls are given as the source filed them. The calls are words filed in the database; no cut-off is given here.

Key:
[1] = target: Endoplasmin (Homo sapiens) (UniProt P14625); experiment: Inhibition of recombinant Grp94 (unknown origin) assessed as tracer bound at 25 uM after 24 hrs by fluorescence polarization assay relative to control; set-up: scale not given: the % may be the effect or the level left
Outline: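 Single-point screen at 25 μM. Recombinant cGrp94 (10 nM) and FITC-geldanamycin tracer (6 nM) incubated 24 h at 4°C with rocking in HEPES pH 7.3 buffer containing molybdate, DTT, NP-40 and BGG (1% DMSO). Polarization read at 485/528 nm. Percent tracer bound scaled between DMSO mP (100%) and free tracer mP (0%). Geldanamycin 50 nM was the positive control. Triplicate.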

MDA-MB-231 [2] = experiment: Inhibition of cell migration in human MDA-MB-231 cells assessed as reduction of cell migrated into scratched area after 16 to 24 hrs by wound healing assay; assay type: functional, cell-based
Outline: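 Cells seeded at 200000/well and grown 24 h to a confluent monolayer at 37°C, 5% CO2. Each well scratched with a sterile pipet tip and photographed at 0 h. Compound added at 2.5 up to 25 μM (0.25% DMSO final). Migration into the wound photographed at 16 and 24 h. Quadruplicate wells on two different days.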

[3] = target: Endoplasmin (Homo sapiens) (UniProt P14625); experiment: Inhibition of Gpr94 in human MDA-MB-231 cells assessed as decrease in IGF-II secretion at 1 to 10 uM by Western blot analysis; assay type: cell-based
Outline: (§1)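 Cells plated in 6-well plates and exposed 24 h to high and low compound concentrations, 15 μM radicicol, or DMSO only (0.25% DMSO final). Lysed in MPER with protease inhibitors on ice and clarified at 4°C. Protein measured by BCA. 20 μg per lane run reducing on SDS-PAGE, blotted to PVDF and probed with specific antibodies, HRP secondary, chemiluminescence. For IGF-II, medium volumes normalized to equal actin were blotted.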

[4] = target: Endoplasmin (Homo sapiens) (UniProt P14625); experiment: Binding affinity to Gpr94 in human MDA-MB-231 cells assessed as conformational change using 9G10 antibody by immunoblotting analysis; assay type: cell-based
Outline: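 MDA-MB-231 cells treated overnight at 10 μM (high) or 1 μM (low). Radicicol 15 μM was the positive control and DMSO the negative control. Detergent lysates immunoprecipitated with the conformation-specific anti-Grp94 antibody 9G10, which recognizes only open, unliganded Grp94, on protein G magnetic beads. Precipitates immunoblotted for Grp94.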

[5] = target: Endoplasmin (Homo sapiens) (UniProt P14625); experiment: Binding affinity to Gpr94 in human RPMI18226 cells using 9G10 antibody by immunoblotting analysis; assay type: cell-based
Outline: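 Radicicol 15 μM was the positive control and DMSO the negative control. Detergent lysates pulled down with conformation-specific anti-Grp94 antibody 9G10 on protein G magnetic beads, then immunoblotted for Grp94.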

[6] = Antiproliferative activity against human RPMI18226 cells after 72 hrs by MTS/PMS proliferation assay; assay type: functional, cell-based; details: RPMI18226, 72 h
Outline: (§2)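 Cells kept in RPMI1640 (RPMI 8226) or DMEM (MDA-MB-231) with nonessential amino acids, 2 mM L-glutamine, penicillin/streptomycin and 10% FBS at 37°C, 5% CO2. Seeded at 2000/well, attached overnight, then given compound across a concentration range in 1% DMSO final for 72 h. Viable cells read by MTS/PMS. 1% DMSO wells set as 100%. IC50 from separate triplicate experiments.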

MDA-MB-231 [7] = experiment: Cytotoxicity against human MDA-MB-231 cells at 2.5 to 25 uM after 24 hrs; assay type: cell-based; details: mda-mb-231, 24 h
[8] = target: Heat shock protein HSP 90-alpha (Homo sapiens) (UniProt P07900); experiment: Inhibition of Hsp90alpha in human RPMI18226 cells assessed as cyclin D1 degradation at 0.5 to 5 fold antiproliferative IC50 concentration by Western blot analysis; assay type: cell-based; outline: as §1
[9] = target: Endoplasmin (Homo sapiens) (UniProt P14625); experiment: Inhibition of Gpr94 in human RPMI18226 cells assessed as decrease in IGF-II secretion at 0.25 to 2 fold antiproliferative IC50 concentration by Western blot analysis; assay type: cell-based; outline: as §1
[10] = target: Heat shock protein HSP 90-alpha (Homo sapiens) (UniProt P07900); experiment: Inhibition of Hsp90alpha in human RPMI18226 cells assessed as Akt degradation at 0.5 to 5 fold antiproliferative IC50 concentration by Western blot analysis; assay type: cell-based; outline: as §1
[11] = target: Heat shock protein HSP 90-alpha (Homo sapiens) (UniProt P07900); experiment: Inhibition of Hsp90alpha in human MDA-MB-231 cells assessed as cyclin D1 degradation at 60 uM by Western blot analysis; assay type: cell-based; outline: as §1
[12] = target: Heat shock protein HSP 90-alpha (Homo sapiens) (UniProt P07900); experiment: Inhibition of Hsp90alpha in human MDA-MB-231 cells assessed as Akt degradation at 60 uM by Western blot analysis; assay type: cell-based; outline: as §1
MDA-MB-231 [13] = experiment: Antiproliferative activity against human MDA-MB-231 cells after 72 hrs by MTS/PMS proliferation assay; assay type: functional, cell-based; details: MDA-MB-231, 72 h; outline: as §2

Sequence of Endoplasmin (Homo sapiens) (P14625 whole entry): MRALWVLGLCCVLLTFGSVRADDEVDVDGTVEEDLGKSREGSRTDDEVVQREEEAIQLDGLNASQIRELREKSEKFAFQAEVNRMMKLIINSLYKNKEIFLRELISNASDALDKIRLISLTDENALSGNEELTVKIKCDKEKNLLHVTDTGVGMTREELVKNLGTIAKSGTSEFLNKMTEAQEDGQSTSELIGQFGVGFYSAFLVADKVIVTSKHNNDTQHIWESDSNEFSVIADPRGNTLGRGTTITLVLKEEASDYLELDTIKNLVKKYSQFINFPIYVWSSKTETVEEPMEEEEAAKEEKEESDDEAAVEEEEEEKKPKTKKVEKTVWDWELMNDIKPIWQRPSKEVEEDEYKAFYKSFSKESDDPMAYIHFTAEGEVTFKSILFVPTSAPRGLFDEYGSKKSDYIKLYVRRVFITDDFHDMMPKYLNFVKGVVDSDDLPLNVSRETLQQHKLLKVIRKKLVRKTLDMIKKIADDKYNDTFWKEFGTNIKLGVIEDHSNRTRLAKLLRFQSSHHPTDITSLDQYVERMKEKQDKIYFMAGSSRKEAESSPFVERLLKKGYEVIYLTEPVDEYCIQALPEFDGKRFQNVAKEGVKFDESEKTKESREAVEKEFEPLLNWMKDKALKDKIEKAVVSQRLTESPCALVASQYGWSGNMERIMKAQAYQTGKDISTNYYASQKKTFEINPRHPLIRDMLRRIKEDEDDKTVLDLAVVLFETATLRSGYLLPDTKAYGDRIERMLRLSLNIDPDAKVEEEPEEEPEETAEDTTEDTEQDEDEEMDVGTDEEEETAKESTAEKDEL

Compound	Activity [1]	also measured
COC(=O)c1c(O)cc(O)c(Cl)c1CCC(=O)Nc1ccc(F)cc1	10.9%	–
COC(=O)c1c(O)cc(O)c(Cl)c1CCC(=O)N(C)c1ccccc1	16.7%	–
COC(=O)c1c(O)cc(O)c(Cl)c1CCC(=O)Nc1ccc(C(F)(F)F)cc1	34.5%	–
COC(=O)c1c(O)cc(O)c(Cl)c1CCC(=O)Nc1cc(Cl)ccn1	7.7%	–
COC(=O)c1c(O)cc(O)c(Cl)c1CCC(=O)Nc1ccc(O)cc1	6.5%	–
COC(=O)c1c(O)cc(O)c(Cl)c1CCC(=O)Nc1ccc(I)cc1	29.8%	–
COC(=O)c1c(O)cc(O)c(Cl)c1CCC(=O)Nc1ncc(Br)s1	27.7%	–
COC(=O)c1c(O)cc(O)c(Cl)c1CCC(=O)NNc1ccccc1	26.3%	–
C#Cc1ccc(NC(=O)CCc2c(Cl)c(O)cc(O)c2C(=O)OC)cc1	12.7%	–
COC(=O)c1c(O)cc(O)c(Cl)c1CCC(=O)Nc1nnc(Br)s1	5.1%	–
COC(=O)c1c(O)cc(O)c(Cl)c1CCC(=O)Nc1cccc(Br)c1	9.3%	–
COC(=O)c1c(O)cc(O)c(Cl)c1CCC(=O)Nc1ccccc1C	3.4%	–
COC(=O)c1c(O)cc(O)c(Cl)c1CCC(=O)Nc1cccc(Cl)c1Br	24.9%	–
COC(=O)c1c(O)cc(O)c(Cl)c1CCC(=O)Nc1cc(Cl)cc(Cl)c1	15.6%	–
COC(=O)c1c(O)cc(O)c(Cl)c1CCC(=O)Nc1cccc(N)c1	17.4%	–
COC(=O)c1c(O)cc(O)c(Cl)c1CCC(=O)Nc1cccc(NC(C)=O)c1	8.3%	–
COC(=O)c1c(O)cc(O)c(Cl)c1CCC(=O)Nc1cccnn1	12.2%	–
COC(=O)c1c(O)cc(O)c(Cl)c1CCC(=O)Nc1ccc(OC)cc1	19.8%	–
COC(=O)c1c(O)cc(O)c(Cl)c1CCC(=O)Nc1ncccn1	16.7%	–

More lines, main results first:

Activity [1]	Compound	also measured
20.5%	COC(=O)c1c(O)cc(O)c(Cl)c1CCC(=O)Nc1ccccc1N	–
1%	COC(=O)c1c(O)cc(O)c(Cl)c1CCC(=O)Nc1ccccn1	inhibition (MDA-MB-231 [2]): Dose-dependent effect; inhibition [3]: Active; Activity [4]: Dose-dependent effect; Activity [5]: Dose-dependent effect; IC50 [6]: 9.12 µM; Activity (MDA-MB-231 [7]): Non-toxic; inhibition [8]: inactive; inhibition [9]: Active; inhibition [10]: inactive; inhibition [11]: inactive; inhibition [12]: inactive; IC50 (MDA-MB-231 [13]): 12 µM
22.4%	COC(=O)c1c(O)cc(O)c(Cl)c1CCC(=O)Nc1ncc(Cl)s1	–
9.8%	COC(=O)c1c(O)cc(O)c(Cl)c1CCC(=O)Nc1ncccc1Cl	–
23%	COC(=O)c1c(O)cc(O)c(Cl)c1CCC(=O)N1CCc2ccccc21	–
1.4%	COC(=O)c1c(O)cc(O)c(Cl)c1CCC(=O)Nc1cccc(Cl)n1	–
6.1%	COC(=O)c1c(O)cc(O)c(Cl)c1CCC(=O)Nc1ccccc1Br	–
30.2%	COC(=O)c1c(O)cc(O)c(Cl)c1CCC(=O)N(c1ccccc1)C(C)C	–
18.7%	COC(=O)c1c(O)cc(O)c(Cl)c1CCC(=O)Nc1ccc(C)cc1	–
11%	COC(=O)c1c(O)cc(O)c(Cl)c1CCC(=O)Nc1cccc(F)c1	–
7.9%	COC(=O)c1c(O)cc(O)c(Cl)c1CCC(=O)Nc1ccccc1I	–
18.6%	CCN(C(=O)CCc1c(Cl)c(O)cc(O)c1C(=O)OC)c1ccccc1	–
85%	COC(=O)c1c(O)cc(O)c(Cl)c1CCC(=O)Nc1ccc(-c2ccccc2)cc1	–
